Columns and labels:
[1] = test system: OS-2 osteosarcoma xenograft; experiment: PPTP in vivo xenograft testing, OS-2; set-up: species or system mice
[2] = test system: ALL-4 ALL B-precursor xenograft; experiment: PPTP in vivo xenograft testing, ALL-4; set-up: species or system mice
[3] = test system: ALL-17 ALL B-precursor xenograft; experiment: PPTP in vivo xenograft testing, ALL-17; set-up: species or system mice
[4] = Tolerability in xenograft-bearing mice; type: in vivo
[5] = test system: EW8 Ewing xenograft; experiment: PPTP in vivo xenograft testing, EW8; set-up: species or system mice
[6] = test system: BT-41 ependymoma xenograft; experiment: PPTP in vivo xenograft testing, BT-41; set-up: species or system mice
[7] = test system: OS-17 osteosarcoma xenograft; experiment: PPTP in vivo xenograft testing, OS-17; set-up: species or system mice
[8] = test system: Rh30R ALV rhabdomyosarcoma xenograft; experiment: PPTP in vivo xenograft testing, Rh30R; set-up: species or system mice
[9] = test system: BT-28 medulloblastoma xenograft; experiment: PPTP in vivo xenograft testing, BT-28; set-up: species or system mice
[10] = test system: CHLA-10 cell line; experiment: DIMSCAN in vitro cytotoxicity testing, CHLA-10; type: cell-based
Method in brief: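 Test compound incubated with cells of a 24-line pediatric cancer panel for 96 h at 0.1 nM to 1 μM, then assessed by DIMSCAN. Relative IC50 (rIC50) derived per line. Panel comparison value is the panel rIC50 divided by the rIC50 of each cell line.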

[11] = test system: Rh18 EMB rhabdomyosarcoma xenograft; experiment: PPTP in vivo xenograft testing, Rh18; set-up: species or system mice
[12] = test system: BT-29 rhabdoid xenograft; experiment: PPTP in vivo xenograft testing, BT-29; set-up: species or system mice; details: 1 mg/kg IP
[13] = 1 mg/kg IP Q4Dx3 repeated at Day 21
[14] = 1.5 mg/kg IP Q4Dx3 repeated at Day 21

C=C1C[C@@H]2CC[C@@]34C[C@H]5O[C@H]6[C@@H](O3)[C@H]3O[C@H](CC[C@@H]3O[C@H]6[C@H]5O4)CC(=O)C[C@@H]3[C@@H](OC)[C@@H](C[C@H](O)CN)O[C@H]3C[C@H]3O[C@@H](CC[C@@H]1O2)C[C@@H](C)C3=C [Eribulin]
EFS activity ([1]; 1 mg/kg IP): High (High activity requires: (a) an EFS T/C >2; (b) a significant difference in EFS distributions, and (c) a net reduction in median tumor volume for animals in the treated group at the end of treatment as compared to at treatment initiation) | Response activity ([1]; 1 mg/kg IP): Int (intermediate activity by a score of ≥2 but <6) | T/C volume activity ([1]; 1 mg/kg IP): Int (Intermediate activity = T/C ≤0.45 but >0.15) | EFS T/C [1, 13]: >2.5 | Median final RTV (CD45%) [1, 13]: 0.8 | Tumor volume T/C ([1]; 1 mg/kg IP, Day 21 or earlier): 0.21 | EFS activity ([2]; 1.5 mg/kg IP): High (High activity requires: (a) an EFS T/C >2; (b) a significant difference in EFS distributions, and (c) a net reduction in median tumor volume for animals in the treated group at the end of treatment as compared to at treatment initiation) | Response activity ([2]; 1.5 mg/kg IP): High (A high level of activity is indicated by a score of 6 or more) | EFS T/C [2, 14]: >4.3 | Median final RTV (CD45%) ([2]; CD45%, 1.5 mg/kg IP): 0.0% | EFS activity ([3]; 1.5 mg/kg IP): High (High activity requires: (a) an EFS T/C >2; (b) a significant difference in EFS distributions, and (c) a net reduction in median tumor volume for animals in the treated group at the end of treatment as compared to at treatment initiation) | Response activity ([3]; 1.5 mg/kg IP): High (A high level of activity is indicated by a score of 6 or more) | EFS T/C [3, 14]: >5.3 | Median final RTV (CD45%) ([3]; CD45%, 1.5 mg/kg IP): 0.0% | toxicity rate in the treated groups ([4]; 6 of 409 treated mice, control 1 of 401): 1.5% | MTD at 6 weeks ([4]; NOD-SCID, mouse, in vivo, ip): 1.5 mg/kg | EFS activity ([5]; 1 mg/kg IP): High (High activity requires: (a) an EFS T/C >2; (b) a significant difference in EFS distributions, and (c) a net reduction in median tumor volume for animals in the treated group at the end of treatment as compared to at treatment initiation) | Response activity ([5]; 1 mg/kg IP): High (A high level of activity is indicated by a score of 6 or more) | T/C volume activity ([5]; 1 mg/kg IP): High (High activity = T/C ≤0.15) | EFS T/C [5, 13]: >3.1 | Median final RTV (CD45%) [5, 13]: 0.0 | Tumor volume T/C ([5]; 1 mg/kg IP, Day 21 or earlier): 0.00 | Response activity ([6]; 1 mg/kg IP): Int (intermediate activity by a score of ≥2 but <6) | T/C volume activity ([6]; 1 mg/kg IP): Int (Intermediate activity = T/C ≤0.45 but >0.15) | Median final RTV (CD45%) [6, 13]: 1.3 | Tumor volume T/C ([6]; 1 mg/kg IP, Day 21 or earlier): 0.42 | EFS activity ([7]; 1 mg/kg IP): High (High activity requires: (a) an EFS T/C >2; (b) a significant difference in EFS distributions, and (c) a net reduction in median tumor volume for animals in the treated group at the end of treatment as compared to at treatment initiation) | Response activity ([7]; 1 mg/kg IP): High (A high level of activity is indicated by a score of 6 or more) | T/C volume activity ([7]; 1 mg/kg IP): Int (Intermediate activity = T/C ≤0.45 but >0.15) | EFS T/C [7, 13]: >2.3 | Median final RTV (CD45%) [7, 13]: 0.5 | Tumor volume T/C ([7]; 1 mg/kg IP, Day 21 or earlier): 0.25 | EFS activity ([8]; 1 mg/kg IP): High (High activity requires: (a) an EFS T/C >2; (b) a significant difference in EFS distributions, and (c) a net reduction in median tumor volume for animals in the treated group at the end of treatment as compared to at treatment initiation) | Response activity ([8]; 1 mg/kg IP): High (A high level of activity is indicated by a score of 6 or more) | T/C volume activity ([8]; 1 mg/kg IP): High (High activity = T/C ≤0.15) | EFS T/C [8, 13]: >4.3 | Median final RTV (CD45%) [8, 13]: 0.0 | Tumor volume T/C ([8]; 1 mg/kg IP, Day 21 or earlier): 0.11 | EFS activity ([9]; 1 mg/kg IP): High (High activity requires: (a) an EFS T/C >2; (b) a significant difference in EFS distributions, and (c) a net reduction in median tumor volume for animals in the treated group at the end of treatment as compared to at treatment initiation) | Response activity ([9]; 1 mg/kg IP): Int (intermediate activity by a score of ≥2 but <6) | T/C volume activity ([9]; 1 mg/kg IP): Int (Intermediate activity = T/C ≤0.45 but >0.15) | EFS T/C [9, 13]: >3.3 | Median final RTV (CD45%) [9, 13]: 0.7 | Tumor volume T/C ([9]; 1 mg/kg IP, Day 21 or earlier): 0.44 | IC50 ([10]; 96 h, read-out: rIC50): 0.11 nM | Panel rIC50/Line rIC50 ([10]; CHLA-10): 2.58 | Relative in/out% ([10]; CHLA-10): −28% | Ymin % (observed) ([10]; CHLA-10): 4.54% | EFS activity ([11]; 1 mg/kg IP): Int (Intermediate activity = criteria (a) and (b) above, but not having a net reduction in median tumor volume for treated animals at the end of the study) | Response activity ([11]; 1 mg/kg IP): Int (intermediate activity by a score of ≥2 but <6) | T/C volume activity ([11]; 1 mg/kg IP): Low (Low activity = T/C >0.45) | EFS T/C [11, 13]: >3.2 | Median final RTV (CD45%) [11, 13]: 1.8 | Tumor volume T/C ([11]; 1 mg/kg IP, Day 21 or earlier): 0.76 | Response activity [12]: Int (intermediate activity by a score of ≥2 but <6)
